Compound activity as filed in PubChem.
This is a sample that favours compounds with a hit; in the whole collection about 2% have one here.
FLuc inhib CS = Photinus pyralis luciferase inhibition counter-screen; P08659; ATPLite firefly luciferase biochemical luminescence, 10 min; inhibition, % at 10 µM; actives 1.5% (n = 200,000);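 active means inhibition above about 50% when tested at 10 µM, limit read from the data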
Target sequence (P08659 whole entry, looked up): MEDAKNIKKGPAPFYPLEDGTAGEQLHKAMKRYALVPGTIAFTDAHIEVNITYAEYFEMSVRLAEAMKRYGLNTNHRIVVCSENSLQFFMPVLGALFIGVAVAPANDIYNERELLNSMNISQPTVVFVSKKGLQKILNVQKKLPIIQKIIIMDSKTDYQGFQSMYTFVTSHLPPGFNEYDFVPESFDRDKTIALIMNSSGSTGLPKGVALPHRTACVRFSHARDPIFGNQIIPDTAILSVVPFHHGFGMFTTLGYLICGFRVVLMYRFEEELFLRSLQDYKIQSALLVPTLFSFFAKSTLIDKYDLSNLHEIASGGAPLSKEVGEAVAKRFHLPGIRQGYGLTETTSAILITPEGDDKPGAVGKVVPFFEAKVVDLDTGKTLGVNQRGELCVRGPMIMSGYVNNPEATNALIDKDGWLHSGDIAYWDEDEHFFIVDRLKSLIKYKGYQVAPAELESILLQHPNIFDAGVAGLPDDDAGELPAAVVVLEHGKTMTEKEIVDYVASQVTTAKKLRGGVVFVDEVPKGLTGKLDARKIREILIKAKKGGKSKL
HSP90 inh = blocks HSP90-mediated luciferase refolding in reticulocyte lysate | actives 0.91% (n = 290,000) | inhibition, % at 5.6 µM | Rabbit reticulocyte lysate, luciferase refolding luminescence, 3 h | AID 1789;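 active means inhibition above the screen-wide mean plus 3 SD, computed separately per campaign, cut at about 16% in these data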;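 further: 0% = DMSO wells and 100% = 60 µM geldanamycin wells; inhibitors lower the luminescence because luciferase stays unfolded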
PPC-1+TRAIL kill = kills PPC-1 cancer cells in the presence of TRAIL; PPC-1 cells + TRAIL, ATPLite viability luminescence; cell killing (% activity), % at 4 µM or 5 µM; AID 1443; actives 0.41% (n = 220,000);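 active means cell killing above 50% in the first pass at 4 µM, then a duplicate retest at 5 µM averaging 50% or more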;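 further: plate controls were cells with TRAIL plus DMSO for no effect and medium-only wells lacking cells for full effect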
TRAIL sens C8 = sensitizes caspase-8 expressing cells to TRAIL | NB7+C8 cells + TRAIL, ATPlite viability luminescence | inhibition (viability loss, TRAIL sensitization), % at 10 µM | actives 1% (n = 360,000) | AID 624354;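 active means compounds causing at least 50% loss of cell viability in the single-dose screen, relative to plate controls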
FLuc stim CS = firefly luciferase counter-screen for stimulation assays. P08659. ATPlite luciferase biochemical, luminescence, 10 min; 0 = ATP-free wells, 1 = DMSO control. activation factor at 10 µM. 200,000 tested, under 10 active;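 active means luciferase activation factor, scaled between plate controls, of at least 2 with compound at 10 µM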
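Assay system: Luciferase/luciferin detection reagent, cell-free biochemical luciferase assay / Also added: ATP substrate / Schedule: 10 min at ambient temperature / Measured by: luminescence measurement of luciferase light output / Benchmarks: low control with PBS replacing ATP, high control enzyme plus ATP without compound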
Starred values were filed as active, the others as inactive; / = not tested or not shown.

SMILES	FLuc inhib CS	HSP90 inh	PPC-1+TRAIL kill	TRAIL sens C8	FLuc stim CS
O=C(O)C(Cc1cnc[nH]1)NS(=O)(=O)c1ccc(Cl)cc1 (centres undefined)	-4	5	-6	-2	1
COC(=O)[C@@H]1[C@@H](C(=O)OC)C2(c3ccccc3-c3ccccc32)N(c2ccc(Cl)cc2)N1C#N	-3	10	26	92*	1
CCCCCCCCCCCCCCCC[N+](C)(C)C	/	/	/	85*	/
CC1=C(O)C(=O)C=C2C1=CC=C1C2(C)CCC2(C)C3CC(C)(C(=O)O)CCC3(C)CCC12C (centres undefined)	/	/	/	89*	/
CNC(=O)Oc1cccc(-c2cn3cc(Cl)ccc3n2)c1	95*	49*	86*	80*	0.1
COc1ccc(C(CC(=O)N2CCC3(CC2)OCCO3)NS(=O)(=O)c2ccc(C)cc2)cc1 (centres undefined)	-4	-9	0	-2	1
CC(=O)O[C@@H]1CC[C@]2(C)C3CC[C@@]4(C)C(C[C@@H](O)[C@@H]4O)C3[C@@H](OC(C)=O)C[C@H]2C1 (some centres undefined)	/	/	/	-2	/
CC1OC(OC2C(O)CC(OC3C(O)CC(OC4CCC5(C)C(CCC6C5CCC5(C)C(C7=CC(=O)OC7)C(O)CC65O)C4)OC3C)OC2C)CC(O)C1O (centres undefined)	/	/	/	60*	/
O=c1[nH]c2ccccc2n1C1CCN(C(c2cc3ccccc3o2)c2nnnn2-c2ccc3c(c2)OCCO3)CC1 (centres undefined)	/	/	/	86*	/
Oc1cccc2nc3ccccc3nc12	/	0	17	14	/
CC(C)(O)/C=C/C(=O)C(C)(O)C1C(O)CC2(C)C3CC=C4C(C=C(O)C(=O)C4(C)C)C3(C)C(=O)CC12C (centres undefined)	/	/	/	62*	/
Cc1ccc(-c2cc(-c3ccccc3)cc(-c3ccccc3)[n+]2-c2ccccc2)cc1	/	/	/	91*	/
COc1ccc(C2c3c(nc(C)[nH]c3=O)Oc3c2c(=O)oc2ccccc32)cc1 (centres undefined)	/	-1	8	/	/
O=c1c2ccc(Cl)cc2[nH]c(=S)n1-c1cccnc1	0	3	34	1	1
CN(C)c1ccc(/C=C/[N+](=O)[O-])cc1	0	6	9	17	1
CN(C)CC(C(=O)Cc1ccccc1)c1ccccc1 (centres undefined)	/	/	/	63*	/
Cc1ccccc1-n1c(-c2ccc([N+](=O)[O-])cc2)nc2ccccc2c1=O	-11	-3	19	-1	1.1
CC(=O)O[C@H]1[C@H]2O[C@]23[C@@H]2CC[C@]4(O)C[C@@H](O)CC[C@]4(C)C2CC[C@]3(C)[C@H]1c1ccc(=O)oc1 (some centres undefined)	/	/	/	64*	/
COC1C(O)C(C)OC(OC2CCC3(C)C(CCC4C3C(O)CC3(C)C(C5=CC(=O)OC5)CCC43O)C2)C1O (centres undefined)	/	/	/	68*	/
C[C@]12CC[C@H]3C(CCC4(O)CC(O)CC[C@]34C=O)C1=CC[C@H]2c1ccc(=O)oc1 (some centres undefined)	/	-3	/	54*	/
CC12CCC(O)CC1CCC1C2CCC2(C)C(C3=CC(=O)OC3)CCC12O (centres undefined)	/	/	/	64*	/
COc1cccc(C2(O)CCN(CC(=O)Nc3nc(C)cs3)CC2)c1	0	1	0	4	1
CCOC(=O)C(O)(c1ccc(N(C)C(=O)COc2ccccc2)cc1)C(F)(F)F (centres undefined)	/	1	/	-8	/
COc1ccc(Oc2cc(NC(=O)c3nn(C)cc3[N+](=O)[O-])cc([N+](=O)[O-])c2)cc1	-10	3	23	88*	1.1
CC(=NCc1ccco1)c1c(O)n(-c2ccc(Cl)cc2)c(=O)[nH]c1=O	/	-4	1	-10	/
SMILES	FLuc inhib CS	HSP90 inh	PPC-1+TRAIL kill	TRAIL sens C8	FLuc stim CS
O=C(Cc1ccccc1)Oc1cccc(-n2cnnn2)c1	0	-1	12	-2	1
CNC(=O)Oc1cccc(-c2cn3cc(OC(=O)NC)ccc3n2)c1	73*	4	-8	15	0.3
Cc1nc2cc(C(F)(F)F)ccc2n1C1CCN(Cc2nnnn2Cc2ccc3c(c2)OCO3)CC1	1	2	17	58*	1
COC1CCC(OC2CC(C3(C)CCC4(CC(O)C(C)C(C(C)/C=C(\C)C(=O)C(C)CC(C)C(=O)O)O4)O3)OC3(OC(C4OC(O)(CO)C(C)CC4C)CC3C)C2C)OC1C (centres undefined)	/	/	/	81*	/
CC1(O)CCC2C3CCC4=CC(=O)CCC4(C)C34OC4CC21C (centres undefined)	/	/	/	13	/
CC12CC[C@H]3[C@@H](CCC4(O)C[C@H](O)CCC34/C=N/NC(=O)c3ccccc3Cl)C1(O)CCC2C1=CC(=O)OC1 (some centres undefined)	/	3	3	8	/
